Source: publication PMC5558211 (Journal of medicinal chemistry, 2017)
“Also recorded” adds a separate entry of the source.

Columns and labels:
[1] = target: 5FW-Brd4(1) (Homo sapiens, UniProt O60885); test: PrOF NMR titration; format: binding
Outline: (§1)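 19F NMR at 500 MHz with cryoprobe, 40–50 μM 5FW-labelled bromodomain in 50 mM Tris, 100 mM NaCl, pH 7.4, 5% D2O (BrdT samples also 3 mM DTT). Used 90° flip angle, 0.7 s relaxation delay, 0.1 s acquisition and 500 transients, referenced to TFA at −76.55 ppm. Ligand was titrated from concentrated DMSO stocks, keeping DMSO below 1%. Kd came from a one-site fit accounting for ligand depletion.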

[2] = system: c-Myc; test: Western blot of c-Myc levels; format: cell-based; conditions: MM1.S cells, 6 h
Outline: (§2)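 MM1.S cells were grown in RPMI-1640 with 10% FBS at 37 °C, 5% CO2, seeded at 1 × 10^6 per well and exposed to increasing inhibitor concentrations for 6 h. Cells were pelleted (300 g, 5 min) and lysed at 4 °C with protease/phosphatase inhibitors plus 5 mM EDTA. Protein was quantified, run on 10 or 12.5% SDS-PAGE, transferred and probed with c-MYC or p21Cip1 antibodies, with chemiluminescent detection.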

[3] = system: p21Cip1; test: Western blot of p21Cip1 levels; format: cell-based; conditions: MM1.S cells, 6 h
Outline: as §2

[4] = Stability of DMSO solution over freeze-thaw cycles by ESI-MS; format: physicochemical; conditions: DMSO solution at −20 °C, several freeze-thaw cycles
[5] = target: T1, Brd4(1) (Homo sapiens, UniProt O60885); test: AlphaScreen competition against biotinylated compound 2; format: binding; conditions: for Hill slope: alpha-screen competition
[6] = target: 5FW-BPTF (Homo sapiens, UniProt Q12830); test: PrOF NMR titration; format: binding; conditions: non-BET bromodomain BPTF
[7] = target: 5FW-BrdT(1) (Homo sapiens, UniProt Q58F21); test: PrOF NMR titration; format: binding
Outline: as §1

[8] = system: MM1.S cells; test: Cell viability; format: cell-based
[9] = target: BrdT(1) (Homo sapiens, UniProt Q58F21); test: Fluorescence anisotropy competition assay with BI-BODIPY tracer; format: binding
[10] = target: T1, Brd4(1); test: as above; format: binding

SMILES | effect on c-Myc levels [2] | effect on p21Cip1 levels [3] | binding behaviour by PrOF NMR [1] | binding by fluorescence anisotropy [9] | further results
CCn1c(N)cc(=O)[nH]c1=O [6-amino-1-ethyluracil, reference compound] |  |  |  |  | ligand efficiency ([1]; from PrOF NMR Kd): 0.39 kcal/mol/non-hydrogen atom
Cc1sc2c(c1C)C(c1ccc(Cl)cc1)=N[C@@H](CC(=O)OC(C)(C)C)c1nnc(C)n1-2 [Compound 2, (+)-JQ1, reference compound] | dose-dependent reduction of c-Myc levels | upregulation of p21Cip1 levels |  |  | 
CCn1c2c(c(=O)[nH]c1=O)C(c1ccc(C)cc1)C1=C(COC1=O)N2 (stereo not drawn) [Compound 3, 1-Ethyl-5-(p-tolyl)-5,9-dihydrofuro[3′,4′:5,6]pyrido[2,3-d]pyrimidine-2,4,6(1H,3H,8H)-trione] | ineffective in altering c-Myc or p21Cip1 levels | ineffective in altering c-Myc or p21Cip1 levels | slow to intermediate exchange |  | stability of dihydropyridine moiety [4]: remains stable; effect of serum on binding by PrOF NMR ([1]; presence of serum): did not interfere with the binding; Hill slope [5]: −1; binding by PrOF NMR [6]: does not bind; also recorded: no binding was detected; binding behaviour by PrOF NMR [7]: slow to intermediate exchange; growth inhibition activity [8]: lacked growth inhibition activity
Cc1ccc(C2C3=C(COC3=O)Nc3c2c(=O)n(C)c(=O)n3C)cc1 (stereo not drawn) [Compound 3e, 1,3-Dimethyl-5-(p-tolyl)-5,9-dihydrofuro[3′,4′:5,6]pyrido[2,3-d]pyrimidine-2,4,6(1H,3H,8H)-trione] |  |  |  | inactive | 
COc1ccc(C2C3=C(COC3=O)Nc3c2c(=O)n(C)c(=O)n3C)cc1 (stereo not drawn) [Compound 3f, 5-(4-Methoxyphenyl)-1,3-dimethyl-5,9-dihydrofuro[3′,4′:5,6]pyrido[2,3-d]pyrimidine-2,4,6(1H,3H,8H)-trione] |  |  |  | inactive | 
Cc1ccc(C2C3=C(COC3=O)Nc3c2c(=O)[nH]c(=O)n3CC(F)(F)F)cc1 (stereo not drawn) [Compound 3j, 5-(p-Tolyl)-1-(2,2,2-trifluoroethyl)-5,9-dihydrofuro[3′,4′:5,6]pyrido[2,3-d]pyrimidine-2,4,6(1H,3H,8H)-trione] | ineffective in altering c-Myc or p21Cip1 levels | ineffective in altering c-Myc or p21Cip1 levels | slow to intermediate exchange |  | IC50 [5]: 4.6 µM; Hill slope [5]: −1.6; growth inhibition activity [8]: lacked growth inhibition activity
CCn1c2c(c(=O)n(C)c1=O)C(c1ccc(C)cc1)C1=C(COC1=O)N2 (stereo not drawn) [Compound 3m, 1-Ethyl-3-methyl-5-(p-tolyl)-5,9-dihydrofuro[3′,4′:5,6]pyrido[2,3-d]pyrimidine-2,4,6(1H,3H,8H)-trione] |  |  |  | inactive | 
CCn1c(=O)[nH]c(=O)c2c(-c3ccc(C)cc3)c3c(nc21)COC3=O [Compound 3n, 1-Ethyl-5-(p-tolyl)furo[3′,4′:5,6]pyrido[2,3-d]pyrimidine-2,4,6(1H,3H,8H)-trione] |  |  |  | no binding was observed | binding by fluorescence anisotropy [10]: no binding was observed
CCn1c2c(c(=O)[nH]c1=O)C(c1ccc(C)cc1)C1=C(CN(Cc3ccccc3)C1=O)N2 (stereo not drawn) [Compound 3p, 7-Benzyl-1-ethyl-5-(p-tolyl)-5,7,8,9-tetrahydro-1H-pyrrolo[3',4':5,6]pyrido[2,3-d]pyrimidine-2,4,6(3H)-trione] | decreasing c-Myc expression levels | concomitant increase in p21Cip1 |  |  | 
CCn1c2c(c(=O)[nH]c1=O)C(c1ccc(C)cc1)C1=C(CN(CCc3ccccc3)C1=O)N2 (stereo not drawn) [Compound 3q, 1-Ethyl-7-phenethyl-5-(p-tolyl)-5,7,8,9-tetrahydro-1H-pyrrolo[3',4':5,6]pyrido[2,3-d]pyrimidine-2,4,6(3H)-trione] | decreasing c-Myc expression levels | concomitant increase in p21Cip1 |  |  | 
CCn1c2c(c(=O)[nH]c1=O)C(c1ccc(C)cc1)C1=C(CN(CCc3ccc(OC)cc3)C1=O)N2 (stereo not drawn) [Compound 3r, 1-Ethyl-7-(4-methoxyphenethyl)-5-(p-tolyl)-5,7,8,9-tetrahydro-1H-pyrrolo[3',4':5,6]pyrido[2,3-d]pyrimidine-2,4,6(3H)-trione] | decreasing c-Myc expression levels | concomitant increase in p21Cip1 |  |  | 
CCn1c2c(c(=O)[nH]c1=O)C(c1ccc(C)cc1)C1=C(CN(CCc3ccc(O)cc3)C1=O)N2 (stereo not drawn) [Compound 3s, 1-Ethyl-7-(4-hydroxyphenethyl)-5-(p-tolyl)-5,7,8,9-tetrahydro-1H-pyrrolo[3',4':5,6]pyrido[2,3-d]pyrimidine-2,4,6(3H)-trione] | decreasing c-Myc expression levels | concomitant increase in p21Cip1 | slow exchange |  | 
O=C1COC(=O)C1 [tetronic acid, reference compound] |  |  | No binding was observed |  | 
